Screening results from PubChem BioAssay.
BB579 growth dn: chemicals that inhibit yeast BB579 growth in restrictive medium (lifespan-shortening candidates); inhibition, % at 10 µM; S. cerevisiae BB579 growth, OD615, 48 h; 140,000 compounds, 0.51% hits;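 active = inhibition above a set limit, 3 SD over the mean compound inhibition, cut at about 44% in these data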
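test system = yeast BB579 (DeaD) | buffer or medium = restrictive CSMM-D medium | doses = single compound dose of 10 µM, 0.25% DMSO final | times = 4 h preincubation and 48 h exposure at 30 °C | technique = culture absorbance at 615 nm | benchmarks = amphotericin B 10 µg/mL, positive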
Yeast lifespan up: yeast lifespan extension. S. cerevisiae growth with nicotinamide, OD615; deaD strain in restrictive glucose medium. inhibition of the nicotinamide effect, % at 10 µM. 130,000 compounds, 0.68% hits;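 active = inhibition above a set limit, placed 3 SD over the median of all compounds, cut at about 26% in these data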;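 note: 0% = nicotinamide-treated wells and 100% = cells grown without nicotinamide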
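Test system – modified budding yeast, DeaD strain · Compound – single dose 10 µM compound, 0.25% DMSO · Times – culture preincubation 4 h, compound exposure 48 h, both 30 °C · Detection – optical density (absorbance) at 615 nm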
Insulin prom inh: TRM-6 insulin promoter activity inhibition; TRM-6 cells, insulin promoter-eGFP reporter, imaging; reporter expression induced with tamoxifen; inhibition, % at 2 µM; 130,000 compounds, 0.9% hits;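 active = inhibition above the mean plus 3 SD, with well images judged a real hit on visual review, cut at about 60% in these data, passing the limit was not always enough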
RAM inhibit: yeast RAM network inhibition; S. cerevisiae dse1pr::URA3 reporter, 5-FOA growth OD615, 2 d; analog-sensitive cbk1-as2 kinase mutant strain; inhibition, % at 50 µM; 190,000 compounds, 1.8% hits; AID 868;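 active = inhibition above a set limit, 3 SD over mean compound inhibition, cut at about 8.4% in these data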;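 note: 0% = DMSO-only wells with no growth and 100% = 10 µM 1-NA-PP1 full growth; inhibition rescues growth on 5-FOA so higher OD means more RAM inhibition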
HMGR II inh: E. faecalis class II HMG-CoA reductase inhibition | purified E. faecalis HMGR, NADPH absorbance 340 nm kinetic | inhibition, % at 10 µM | 190,000 compounds, 0.41% hits;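 active = inhibition above a set limit, the median over all tested compounds plus 3 SD, cut at about 9.5% in these data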;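 note: enzyme runs in reverse so mevalonate oxidation gives rising NADPH absorbance; 0% = complete reaction with DMSO and 100% = background rate lacking mevalonate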
* hit, by the source's call; / = no result given. Compounds with a hit are over-represented: about 3.7% of the library has one in this group of screens.

SMILES	BB579 growth dn	Yeast lifespan up	Insulin prom inh	RAM inhibit	HMGR II inh
CCOc1ccc(/C=N/NC(=O)c2nnn(-c3nonc3N)c2-c2ccc(OCC)cc2)cc1	-24	2	25	9.4*	0
CCC1CCCCN1C(=O)CSc1nnc(-c2ccco2)o1 (stereo not given)	-20	-5	86*	0	4
CCOc1ccc2c(C)cc(=O)oc2c1OCC	-28	-19	-19	2	3
Cc1oc(C(C)(C)C)cc1C(=O)Nc1cccc(C(=O)O)c1	-26	-12	16	4	-1
Cn1c(=O)c2c(nc(SCc3nn[nH]n3)n2Cc2ccccc2F)n(C)c1=O	-21	-6	50	10*	-4
O=C(CCSc1nnc(-c2ccncc2)o1)Nc1ccc(Cl)cc1	86*	-12	/	1	-2
COc1ccc(NC(=O)c2ccccc2N(Cc2ccccc2)S(C)(=O)=O)cc1OC	/	/	-63	0	10*
O=C(Nc1ccccc1C(=O)O)c1ccc(Br)c(S(=O)(=O)NCc2ccccc2)c1	/	/	-224	11*	-1
Cc1ccc(Sc2ncccc2COC(=O)NC(C)C)cc1	/	/	0	1	-1
CCOC(=O)c1c(NC(=O)COC(=O)c2cc(OC)c(OC)cc2[N+](=O)[O-])sc(C)c1C	-34	4	/	8.6*	1
O=C(COC(=O)/C=C/c1ccc(S(=O)(=O)N2CCc3ccccc32)cc1)NC1CCS(=O)(=O)C1 (stereo not given)	/	/	-11	2	0
CCc1ccc2c(c1)C(O)(CC(=O)c1cccs1)C(=O)N2 (stereo not given)	/	/	21	0	4
C=C(C)C1(O)OC(=O)C=C1OC (stereo not given)	/	/	/	2	-1
COC(=O)/C(=C1/Oc2cc3c(cc2S1)OCO3)C(F)(F)F	-58	37*	0	3	-1
Cc1ccc(N2NC(C)(c3cccs3)NC2=S)cc1 (stereo not given)	98*	-10	0	-1	-4
CCCNC(=O)[C@H](Cc1c[nH]c2ccccc12)NC(=O)c1ccccc1Cl	-5	1	-47	1	0
Cc1cccc2cc(C#N)c(NCCNC(=O)COc3ccccc3)nc12	/	/	/	10*	-4
Cc1ccccc1/C=C1\CCCc2ccccc2C1=O	5	/	5	-1	1
Cc1ccc([N+](=O)[O-])cc1NC(=O)C[n+]1ccccc1	/	/	-17	1	13*
Cc1nn2c(C(F)(F)F)cc(-c3ccc(Cl)cc3)nc2c1C(=O)N1CCOCC1	5	-6	79*	8	17*
COc1ccc(C2NC(=S)NC(O)(C(F)(F)F)C2C(=O)c2cccs2)cc1 (stereo not given)	-59	9	9	0	-4
COc1ccc(Br)c2oc(S)cc(=O)c12	-47	1	71*	-1	-3
Cc1ccc2nc(-c3ccc(NS(C)(=O)=O)cc3)cc(-c3ccccc3)c2c1	90*	-30	3	-2	-5
O=C(O)C1CC=CCC1C(=O)NC1CCCCC1 (stereo not given)	/	/	0	1	1
CCC(C)NS(=O)(=O)c1ccc(OCC(=O)NCc2ccccn2)cc1 (stereo not given)	/	/	-40	1	-6
SMILES	BB579 growth dn	Yeast lifespan up	Insulin prom inh	RAM inhibit	HMGR II inh
CC(/C=N\NC(=O)CN1CCN(S(=O)(=O)c2ccc(C)cc2)CC1)=C\c1ccccc1	-39	-4	-26	4	5
O=C(CN1CCN(c2ncc(C(F)(F)F)cc2Cl)CC1)N1CCN(c2ncc(C(F)(F)F)cc2Cl)CC1	-2	-10	26	3	0
COc1ccc(Cl)cc1NC(=S)N(CCN1CCOCC1)C1CCN(C(C)=O)CC1	/	/	7	2	-2
COc1ccc(OC2C(=O)N(Cc3ccc(F)cc3)C2c2cc(OC)c(OC)c(OC)c2)cc1 (stereo not given)	-24	0	/	2	-2
Oc1ccc2ccccc2c1C=NC1CCCCC1	/	/	/	1	-4
C/C(N)=C(/C#N)C(=O)CSc1nc2ccccc2c(=O)n1-c1ccc(C)cc1	-41	-2	-20	2	-1
CC(=O)C(Sc1ncnc2sc3c(c12)CCCC3)C(C)=O	/	/	45	5	3
Clc1ccc(CSc2cc3c(nn2)-c2ccccc2CC3)cc1	-43	-2	-26	10*	-5
CCOC(=O)CSc1nc2ccccc2c(=O)n1C	-27	5	32	1	0
Cc1cc(C)c(S(=O)(=O)Nc2ccc(O)cc2)c(C)c1	17	-8	-73	-1	1
CC1(C)CC(=O)C(C(C2=C(O)CC(C)(C)CC2=O)c2ccc([N+](=O)[O-])cc2)C(=O)C1 (stereo not given)	-31	38*	-3	2	2
CCCOC(=O)c1c(-c2ccc(C)cc2C)csc1NC(=O)C1C2CCC(O2)C1C(=O)O (stereo not given)	12	7	-85	4	-4
O=C(O)c1cccc(NC(=S)NC(=O)c2ccc(-c3ccccc3)cc2)c1	/	/	0	5	-3
Cc1ccc(-n2c(SCC(=O)NCc3ccco3)nc3c(sc4ccccc43)c2=O)cc1	-2	0	55	3	-8
Cc1[nH][nH]c(=O)c1C(c1cc2c(cc1Br)OCO2)c1c(C)[nH][nH]c1=O	/	/	67*	0	-4
COc1ccc2sc(NC(C)=O)nc2c1	-29	-20	79*	1	-3
COc1ccc(CNC(=O)Cn2cncn2)cc1OC	/	/	89*	0	5
O=C(NN1C(=O)c2ccccc2C1=O)C1C2CCCCC21 (stereo not given)	-18	41*	-17	2	-3
Oc1ccc2ccccc2c1C=Nc1ccc(Cl)cn1	/	/	/	0	-6
Cc1cccc(/N=C/c2c(O)cc(C)oc2=O)n1	-70	2	/	2	5
N/C(Cc1ccc([N+](=O)[O-])cc1)=N\OC(=O)COc1cccc2ccccc12	-12	-7	/	10*	-12
Nc1nonc1C(=O)N/N=C/c1ccc(-c2ccc(Cl)c(C(=O)O)c2)o1	/	/	/	3	-3
CC(=O)C1=C(O)C(=O)N(C)C1c1ccccc1F (stereo not given)	7	-11	/	0	16*
Cc1nnc(SC(C)C#N)n1-c1ccccc1 (stereo not given)	/	/	/	1	12*
O=C(/C=C/Sc1ccccc1)c1ccccc1	-72	25	-32	0	1
SMILES	BB579 growth dn	Yeast lifespan up	Insulin prom inh	RAM inhibit	HMGR II inh
Cc1ccc(C(=O)NC(=S)N2CCN(C)CC2)cc1	-6	-5	-14	1	0
COc1ccc(NC(=O)COC(=O)C2CCN(S(=O)(=O)c3cccs3)CC2)cc1	/	/	31	0	-8
Cc1cc(NC(=O)CCC(=O)N(CC(=O)NC2CCCC2)c2ccccc2)no1	-40	/	-113	-1	10*
CCNc1nc(NC(C)C)nc(ON=C(C)C)n1	8	3	11	1	0
COc1ccccc1Oc1nc2c(c(=O)n(Cc3ccccc3F)c(=O)n2C)n1C	-64	-10	-24	10*	2
CC1=Nc2nc(N3CCCCC3)c(C#N)c3c4c(nc(c23)N1)N(c1ccc(C(C)C)cc1)C(=O)C4	-48	5	4	9.3*	-2
